In ChEMBL document CHEMBL1154352, “Toll-like receptor 7 selective synthetic oligoribonucleotide agonists: synthesis and structure-activity relationship studies” (J Med Chem, 2009):
The source made the active and inactive calls. The calls are words filed in the database; no cut-off is given here.

Tests used:
[1] = target: T1, Toll-like receptor 9 (Mus musculus) (UniProt Q9EQU3); test: Activation of mouse TLR9 expressed in HEK293 assessed as induction of NF-kappaB activity reporter gene assay; format: cell-based
T1 sequence (whole entry): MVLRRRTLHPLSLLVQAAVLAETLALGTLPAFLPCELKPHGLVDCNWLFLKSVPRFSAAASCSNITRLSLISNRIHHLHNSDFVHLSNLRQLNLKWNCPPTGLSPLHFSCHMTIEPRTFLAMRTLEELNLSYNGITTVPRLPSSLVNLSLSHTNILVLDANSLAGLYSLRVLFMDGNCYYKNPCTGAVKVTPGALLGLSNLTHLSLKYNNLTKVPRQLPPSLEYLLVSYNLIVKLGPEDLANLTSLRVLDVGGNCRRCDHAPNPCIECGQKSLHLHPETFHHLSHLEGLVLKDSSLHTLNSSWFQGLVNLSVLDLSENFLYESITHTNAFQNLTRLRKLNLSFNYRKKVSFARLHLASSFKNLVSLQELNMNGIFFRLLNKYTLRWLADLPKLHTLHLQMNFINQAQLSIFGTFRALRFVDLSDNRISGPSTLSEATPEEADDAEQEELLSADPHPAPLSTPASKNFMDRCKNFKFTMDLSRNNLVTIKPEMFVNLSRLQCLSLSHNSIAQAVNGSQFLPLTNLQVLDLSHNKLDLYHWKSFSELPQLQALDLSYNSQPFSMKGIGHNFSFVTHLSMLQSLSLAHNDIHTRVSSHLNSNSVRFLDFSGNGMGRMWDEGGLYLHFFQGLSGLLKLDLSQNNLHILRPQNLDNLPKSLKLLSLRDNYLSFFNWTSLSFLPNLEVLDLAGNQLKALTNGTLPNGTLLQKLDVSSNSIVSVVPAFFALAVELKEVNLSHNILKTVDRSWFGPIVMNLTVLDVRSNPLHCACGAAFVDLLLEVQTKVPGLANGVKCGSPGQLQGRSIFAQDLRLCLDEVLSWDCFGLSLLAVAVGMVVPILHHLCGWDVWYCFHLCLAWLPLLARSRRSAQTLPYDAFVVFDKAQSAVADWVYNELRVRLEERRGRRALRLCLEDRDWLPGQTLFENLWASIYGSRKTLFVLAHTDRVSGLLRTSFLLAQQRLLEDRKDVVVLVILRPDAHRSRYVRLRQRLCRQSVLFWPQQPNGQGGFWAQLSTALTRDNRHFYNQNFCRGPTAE

PBMC [2] = test: Immunomodulatory activity in human PBMC assessed as induction of IL12 at 100 ug/ml after 24 hrs; format: functional, cell-based
Method in brief: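 Human PBMCs plated at 5 × 10^6 cells/mL; compounds dissolved in PBS added at various concentrations, 37 °C for 24 h. Supernatant cytokines/chemokines quantified with human Luminex multiplex kit.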

PBMC [3] = test: Immunomodulatory activity in human PBMC assessed as induction of IFN-alpha at 100 ug/ml after 24 hrs
[4] = target: Toll-like receptor 3 (Homo sapiens) (UniProt O15455); test: Activation of human TLR3 expressed in HEK293 assessed as induction of NF-kappaB activity reporter gene assay; format: cell-based
Sequence of Toll-like receptor 3 (Homo sapiens) (O15455 whole entry): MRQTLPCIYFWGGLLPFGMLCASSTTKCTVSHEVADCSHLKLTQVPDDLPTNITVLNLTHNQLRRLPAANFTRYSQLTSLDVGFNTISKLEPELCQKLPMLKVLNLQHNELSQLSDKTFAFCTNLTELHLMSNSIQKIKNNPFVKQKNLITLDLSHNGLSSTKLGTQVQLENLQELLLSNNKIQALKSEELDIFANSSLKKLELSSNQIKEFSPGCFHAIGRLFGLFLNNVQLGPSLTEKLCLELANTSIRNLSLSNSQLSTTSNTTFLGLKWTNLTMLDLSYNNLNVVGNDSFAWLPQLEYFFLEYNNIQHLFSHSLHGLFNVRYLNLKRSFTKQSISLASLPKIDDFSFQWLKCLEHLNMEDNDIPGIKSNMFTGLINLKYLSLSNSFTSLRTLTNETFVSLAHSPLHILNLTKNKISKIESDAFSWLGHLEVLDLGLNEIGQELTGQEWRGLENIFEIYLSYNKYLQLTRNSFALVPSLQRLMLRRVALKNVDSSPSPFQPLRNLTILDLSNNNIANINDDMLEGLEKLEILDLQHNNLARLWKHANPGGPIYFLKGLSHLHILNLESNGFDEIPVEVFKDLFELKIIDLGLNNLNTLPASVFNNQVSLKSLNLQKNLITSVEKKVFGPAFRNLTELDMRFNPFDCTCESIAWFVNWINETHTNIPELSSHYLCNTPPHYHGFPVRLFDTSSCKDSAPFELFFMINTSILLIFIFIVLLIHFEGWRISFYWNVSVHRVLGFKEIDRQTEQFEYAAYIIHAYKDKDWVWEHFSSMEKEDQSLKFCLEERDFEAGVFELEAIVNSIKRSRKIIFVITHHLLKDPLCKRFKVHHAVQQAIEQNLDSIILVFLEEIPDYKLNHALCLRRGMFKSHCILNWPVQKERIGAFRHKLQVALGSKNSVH

Activity [1] | Activity [4] | SMILES | Activity (PBMC [2]) [pg/mL] | IFN-alpha (PBMC [3]) [pg/mL]
inactive | inactive | Nc1ccn([C@@H]2O[C@H](COP(=O)(S)O[C@H]3[C@@H](O)[C@H](n4cnc5c(N)ncnc54)O[C@@H]3COP(=O)(S)O[C@H]3[C@@H](O)[C@H](n4cnc5c(N)ncnc54)O[C@@H]3CO)[C@@H](OP(=O)(S)OC[C@H]3O[C@@H](n4ccc(=O)[nH]c4=O)[C@H](O)[C@@H]3OP(=O)(S)OC[C@H]3O[C@@H](n4ccc5c(=O)[nH]c(N)nc54)[C@H](O)[C@@H]3OP(=O)(S)OC[C@H]3O[C@@H](n4cnc5c(N)ncnc54)[C@H](O)[C@@H]3OP(=O)(S)OC[C@H]3O[C@@H](n4ccc(N)nc4=O)[C@H](O)[C@@H]3OP(=O)(S)OC[C@H]3O[C@@H](n4ccc5c(=O)[nH]c(N)nc54)[C@H](O)[C@@H]3OP(=O)(S)OC[C@H]3O[C@@H](n4ccc(N)nc4=O)[C@H](O)[C@@H]3OP(=O)(S)OC[C@H]3O[C@@H](n4ccc(=O)[nH]c4=O)[C@H](O)[C@@H]3OP(=O)(S)OC[C@H]3O[C@@H](n4ccc5c(=O)[nH]c(N)nc54)[C@H](O)[C@@H]3OP(=O)(S)OCC(O)COP(=O)(S)O[C@H]3[C@@H](O)[C@H](n4ccc5c(=O)[nH]c(N)nc54)O[C@@H]3COP(=O)(S)O[C@H]3[C@@H](O)[C@H](n4ccc(=O)[nH]c4=O)O[C@@H]3COP(=O)(S)O[C@H]3[C@@H](O)[C@H](n4ccc(N)nc4=O)O[C@@H]3COP(=O)(S)O[C@H]3[C@@H](O)[C@H](n4ccc5c(=O)[nH]c(N)nc54)O[C@@H]3COP(=O)(S)O[C@H]3[C@@H](O)[C@H](n4ccc(N)nc4=O)O[C@@H]3COP(=O)(S)O[C@H]3[C@@H](O)[C@H](n4cnc5c(N)ncnc54)O[C@@H]3COP(=O)(S)O[C@H]3[C@@H](O)[C@H](n4ccc5c(=O)[nH]c(N)nc54)O[C@@H]3COP(=O)(S)O[C@H]3[C@@H](O)[C@H](n4ccc(=O)[nH]c4=O)O[C@@H]3COP(=O)(S)O[C@H]3[C@@H](O)[C@H](n4ccc(N)nc4=O)O[C@@H]3COP(=O)(S)O[C@H]3[C@@H](O)[C@H](n4cnc5c(N)ncnc54)O[C@@H]3COP(=O)(S)O[C@H]3[C@@H](O)[C@H](n4cnc5c(N)ncnc54)O[C@@H]3CO)[C@H]2O)c(=O)n1 (stereo not given in full) | 154 | 0
inactive | inactive | Nc1ccn([C@@H]2O[C@H](COP(=O)(S)O[C@H]3[C@@H](O)[C@H](n4cnc5c(N)ncnc54)O[C@@H]3CO)[C@@H](OP(=O)(S)OC[C@H]3O[C@@H](n4ccc(=O)[nH]c4=O)[C@H](O)[C@@H]3OP(=O)(S)OC[C@H]3O[C@@H](n4ccc(=O)[nH]c4=O)[C@H](O)[C@@H]3OP(=O)(S)OC[C@H]3O[C@@H](n4ccc5c(=O)[nH]c(N)nc54)[C@H](O)[C@@H]3OP(=O)(S)OC[C@H]3O[C@@H](n4cnc5c(N)ncnc54)[C@H](O)[C@@H]3OP(=O)(S)OC[C@H]3O[C@@H](n4ccc(N)nc4=O)[C@H](O)[C@@H]3OP(=O)(S)OC[C@H]3O[C@@H](n4ccc(=O)[nH]c4=O)[C@H](O)[C@@H]3OP(=O)(S)OC[C@H]3O[C@@H](n4ccc(=O)[nH]c4=O)[C@H](O)[C@@H]3OP(=O)(S)OC[C@H]3O[C@@H](n4ccc5c(=O)[nH]c(N)nc54)[C@H](O)[C@@H]3OP(=O)(S)OC[C@H]3O[C@@H](n4cnc5c(N)ncnc54)[C@H](O)[C@@H]3OP(=O)(S)OCC(O)COP(=O)(S)O[C@H]3[C@@H](O)[C@H](n4cnc5c(N)ncnc54)O[C@@H]3COP(=O)(S)O[C@H]3[C@@H](O)[C@H](n4ccc5c(=O)[nH]c(N)nc54)O[C@@H]3COP(=O)(S)O[C@H]3[C@@H](O)[C@H](n4ccc(=O)[nH]c4=O)O[C@@H]3COP(=O)(S)O[C@H]3[C@@H](O)[C@H](n4ccc(=O)[nH]c4=O)O[C@@H]3COP(=O)(S)O[C@H]3[C@@H](O)[C@H](n4ccc(N)nc4=O)O[C@@H]3COP(=O)(S)O[C@H]3[C@@H](O)[C@H](n4cnc5c(N)ncnc54)O[C@@H]3COP(=O)(S)O[C@H]3[C@@H](O)[C@H](n4ccc5c(=O)[nH]c(N)nc54)O[C@@H]3COP(=O)(S)O[C@H]3[C@@H](O)[C@H](n4ccc(=O)[nH]c4=O)O[C@@H]3COP(=O)(S)O[C@H]3[C@@H](O)[C@H](n4ccc(=O)[nH]c4=O)O[C@@H]3COP(=O)(S)O[C@H]3[C@@H](O)[C@H](n4ccc(N)nc4=O)O[C@@H]3COP(=O)(S)O[C@H]3[C@@H](O)[C@H](n4cnc5c(N)ncnc54)O[C@@H]3CO)[C@H]2O)c(=O)n1 (stereo not given in full) | – | –
inactive | inactive | Nc1ccn([C@@H]2O[C@H](COP(=O)(S)O[C@H]3[C@@H](O)[C@H](n4cnc5c(N)ncnc54)O[C@@H]3CO)[C@@H](OP(=O)(S)OC[C@H]3O[C@@H](n4ccc(=O)[nH]c4=O)[C@H](O)[C@@H]3OP(=O)(S)OC[C@H]3O[C@@H](n4ccc5c(=O)[nH]c(N)nc54)[C@H](O)[C@@H]3OP(=O)(S)OC[C@H]3O[C@@H](n4cnc5c(N)ncnc54)[C@H](O)[C@@H]3OP(=O)(S)OC[C@H]3O[C@@H](n4ccc5c(=O)[nH]c(N)nc54)[C@H](O)[C@@H]3OP(=O)(S)OC[C@H]3O[C@@H](n4cnc5c(N)ncnc54)[C@H](O)[C@@H]3OP(=O)(S)OC[C@H]3O[C@@H](n4ccc5c(=O)[nH]c(N)nc54)[C@H](O)[C@@H]3OP(=O)(S)OC[C@H]3O[C@@H](n4ccc(N)nc4=O)[C@H](O)[C@@H]3OP(=O)(S)OC[C@H]3O[C@@H](n4ccc(=O)[nH]c4=O)[C@H](O)[C@@H]3OP(=O)(S)OC[C@H]3O[C@@H](n4ccc(=O)[nH]c4=O)[C@H](O)[C@@H]3OP(=O)(S)OCC(O)COP(=O)(S)O[C@H]3[C@@H](O)[C@H](n4ccc(=O)[nH]c4=O)O[C@@H]3COP(=O)(S)O[C@H]3[C@@H](O)[C@H](n4ccc(=O)[nH]c4=O)O[C@@H]3COP(=O)(S)O[C@H]3[C@@H](O)[C@H](n4ccc(N)nc4=O)O[C@@H]3COP(=O)(S)O[C@H]3[C@@H](O)[C@H](n4ccc5c(=O)[nH]c(N)nc54)O[C@@H]3COP(=O)(S)O[C@H]3[C@@H](O)[C@H](n4cnc5c(N)ncnc54)O[C@@H]3COP(=O)(S)O[C@H]3[C@@H](O)[C@H](n4ccc5c(=O)[nH]c(N)nc54)O[C@@H]3COP(=O)(S)O[C@H]3[C@@H](O)[C@H](n4cnc5c(N)nc(N)nc54)O[C@@H]3COP(=O)(S)O[C@H]3[C@@H](O)[C@H](n4ccc5c(=O)[nH]c(N)nc54)O[C@@H]3COP(=O)(S)O[C@H]3[C@@H](O)[C@H](n4ccc(=O)[nH]c4=O)O[C@@H]3COP(=O)(S)O[C@H]3[C@@H](O)[C@H](n4ccc(N)nc4=O)O[C@@H]3COP(=O)(S)O[C@H]3[C@@H](O)[C@H](n4cnc5c(N)ncnc54)O[C@@H]3CO)[C@H]2O)c(=O)n1 (stereo not given in full) | – | –
inactive | inactive | Nc1ccn([C@@H]2O[C@H](COP(=O)(S)O[C@H]3[C@@H](O)[C@H](n4cnc5c(N)ncnc54)O[C@@H]3CO)[C@@H](OP(=O)(S)OC[C@H]3O[C@@H](n4ccc(=O)[nH]c4=O)[C@H](O)[C@@H]3OP(=O)(S)OC[C@H]3O[C@@H](n4ccc(=O)[nH]c4=O)[C@H](O)[C@@H]3OP(=O)(S)OC[C@H]3O[C@@H](n4ccc5c(=O)[nH]c(N)nc54)[C@H](O)[C@@H]3OP(=O)(S)OC[C@H]3O[C@@H](n4cnc5c(N)ncnc54)[C@H](O)[C@@H]3OP(=O)(S)OC[C@H]3O[C@@H](n4cnc5c(N)ncnc54)[C@H](O)[C@@H]3OP(=O)(S)OC[C@H]3O[C@@H](n4ccc(N)nc4=O)[C@H](O)[C@@H]3OP(=O)(S)OC[C@H]3O[C@@H](n4ccc(=O)[nH]c4=O)[C@H](O)[C@@H]3OP(=O)(S)OC[C@H]3O[C@@H](n4ccc(=O)[nH]c4=O)[C@H](O)[C@@H]3OP(=O)(S)OC[C@H]3O[C@@H](n4ccc5c(=O)[nH]c(N)nc54)[C@H](O)[C@@H]3OP(=O)(S)OCC(O)COP(=O)(S)O[C@H]3[C@@H](O)[C@H](n4ccc5c(=O)[nH]c(N)nc54)O[C@@H]3COP(=O)(S)O[C@H]3[C@@H](O)[C@H](n4ccc(=O)[nH]c4=O)O[C@@H]3COP(=O)(S)O[C@H]3[C@@H](O)[C@H](n4ccc(=O)[nH]c4=O)O[C@@H]3COP(=O)(S)O[C@H]3[C@@H](O)[C@H](n4ccc(N)nc4=O)O[C@@H]3COP(=O)(S)O[C@H]3[C@@H](O)[C@H](n4cnc5c(N)ncnc54)O[C@@H]3COP(=O)(S)O[C@H]3[C@@H](O)[C@H](n4cnc5c(N)ncnc54)O[C@@H]3COP(=O)(S)O[C@H]3[C@@H](O)[C@H](n4ccc5c(=O)[nH]c(N)nc54)O[C@@H]3COP(=O)(S)O[C@H]3[C@@H](O)[C@H](n4ccc(=O)[nH]c4=O)O[C@@H]3COP(=O)(S)O[C@H]3[C@@H](O)[C@H](n4ccc(=O)[nH]c4=O)O[C@@H]3COP(=O)(S)O[C@H]3[C@@H](O)[C@H](n4ccc(N)nc4=O)O[C@@H]3COP(=O)(S)O[C@H]3[C@@H](O)[C@H](n4cnc5c(N)ncnc54)O[C@@H]3CO)[C@H]2O)c(=O)n1 (stereo not given in full) | – | –
